Screens from PubChem.
Most compounds without a hit are left out; they make up all but 4.5% or so of the library.
TAAR1 ag: human TAAR1 agonism. activation, % at 3 µM. Q96RJ0. 360,000 compounds, 0.99% hits. CHO RD-HGA16 TAAR1, Fluo-8 calcium fluorescence; vehicle wells 0%, saturating PEA agonist 100%;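 active means activation above the mean activation of all test compounds in the run plus 3 SD, cut at about 38% in these data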
Target sequence (Q96RJ0 whole entry, looked up): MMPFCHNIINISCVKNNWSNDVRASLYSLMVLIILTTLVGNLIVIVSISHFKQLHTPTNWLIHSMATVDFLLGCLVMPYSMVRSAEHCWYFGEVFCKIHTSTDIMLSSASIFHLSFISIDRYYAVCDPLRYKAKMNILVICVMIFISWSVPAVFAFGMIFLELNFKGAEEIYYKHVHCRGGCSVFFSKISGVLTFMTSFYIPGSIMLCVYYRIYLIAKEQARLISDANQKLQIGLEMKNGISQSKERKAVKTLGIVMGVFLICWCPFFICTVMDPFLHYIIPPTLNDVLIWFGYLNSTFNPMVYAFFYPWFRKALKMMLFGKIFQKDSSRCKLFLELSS
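System: CHO RD-HGA16 cells carrying human TAAR1 plus Gα16; Incubation: 17-24 h seeding, 75 min 37 °C dye, 30 min RT; Measured by: Fluo-8 fluorescence, 5 s baseline then 140 s kinetic read; Control set: DMSO and PEA EC100; Replication: single well for each compound.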
OX1R antag-1: blocks the human orexin 1 receptor; O43613; CHO/OX1R cells, Fluo-8 calcium fluorescence, orexin A; inhibition, % at 5 µM; 330,000 compounds, 0.43% hits; AID 434989;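 active means inhibition above its plate's threshold, mean inhibition of all tested compounds on the plate plus 3 SD, cut at about 37% in these data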;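 further: 0% = orexin A challenge wells and 100% = SB-334867-A antagonist wells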
CHO parental Ca: counter-screen for OX1R antagonists: effect in parental CHO cells | parental CHO-K1, ATP-induced calcium, Fluo-8 fluorescence | inhibition, % at 5.6 µM | 330,000 compounds, 0.63% hits;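 active means inhibition above that plate's mean sample inhibition plus 3 SD, cut at about 26% in these data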;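 further: 0% = ATP-challenged DMSO wells and 100% = DMSO wells without ATP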
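Test system: untransfected parental CHO cell line; also added: ATP stimulus; dosing: 5.6 µM, single dose; signal: calcium-sensitive Fluo-8 fluorescence; measure: percent inhibition of ATP-evoked calcium rise, normalized to controls; benchmarks: low control ATP plus DMSO, high control DMSO only; replication: one well per compound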
OX1R antag-2: OX1R (human) antagonism. 330,000 compounds, 1.8% hits. OX1R-expressing cells, FRET antagonist read-out. AID 485270. inhibition, % at 6.6 µM. O43613; in the data active means inhibition mostly above about 38%, no sharp cut-off; inactive means mostly below about 40%;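 further: 0% = agonist challenge alone and 100% = reference antagonist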
TAAR1 antagonist: antagonists of human TAAR1; Q96RJ0; CHO RD-HGA16 TAAR1, Fluo-8 calcium fluorescence, antagonist; inhibition, % at 3 µM; 360,000 compounds, 1.5% hits; AID 624466;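 active means inhibition above a per-plate cutoff, the mean inhibition of test compounds on that plate plus 3 SD, cut at about 49% in these data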;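 further: 0% = DMSO plus EC80 beta-PEA response and 100% = DMSO alone without agonist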
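Assay system: CHO-derived RD-HGA16 cells stably expressing human TAAR1 plus Gα16. Timing: 140 s kinetic read after compound, 140 s after agonist. Technique: kinetic Fluo-8 calcium fluorescence measurement. Measure: % inhibition of agonist calcium response.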
GPR7 antag: blocks human GPR7 receptor signaling; inhibition, % at 4.4 µM; GPR7-expressing cells, fluorescence antagonist assay; AID 1861; 290,000 compounds, 1.1% hits; in the data active means inhibition above about 16%, passing the limit was not always enough;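 further: cells stimulated with the agonist NPW; 0% = agonist with vehicle and 100% = vehicle without agonist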
TAAR1 ag confirm: human TAAR1 agonism, confirmed; shares compounds with TAAR1 ag; CHO RD-HGA16 TAAR1, Fluo-8 calcium fluorescence; scaled: DMSO 0%, maximal phenethylamine 100%; activation, % at 3 µM; 2,400 compounds, 82% hits;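 active means activation above a cutoff set at the run's mean compound activation plus 3 SD, cut at about 39% in these data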
Ga16 ag counter: counter-screen for TAAR1 agonists: nonselective agonists in parental cells | CHO-Ga16 parental, Fluo-8 calcium fluorescence; normalized to maximal ATP response, DMSO zero | shares compounds with TAAR1 ag | activation, % at 3 µM | 2,400 compounds, 50% hits;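 active means activation above the run cutoff, the mean activation over all tested wells plus 3 SD, cut at about 12% in these data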;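 further: 0% = DMSO wells and 100% = maximal ATP response on the peak over basal ratio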
TAAR1 desens: human TAAR1 agonist that also desensitizes the receptor; shares compounds with TAAR1 ag; CHO RD-HGA16 hTAAR1, Fluo-8 calcium, beta-PEA response inhibition; inhibition, % at 3 µM; 2,400 compounds, 46% hits; AID 651951;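 active means inhibition above the run cutoff, the mean inhibition of all test compounds plus 3 SD, cut at about 49% in these data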;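 further: beta-PEA stimulus applied at its EC80; loss of beta-PEA calcium signal after compound pretreatment read as receptor desensitization; 0% = DMSO with beta-PEA at EC80 and 100% = DMSO alone without agonist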
Ga16 antag count: nonselective Ga16 antagonist in TAAR1 agonist counter-screen. CHO-Ga16 ATP-induced calcium, Fluo-8 fluorescence. shares compounds with TAAR1 ag. 2,400 compounds, 39% hits. inhibition, % at 3 µM;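 active means inhibition above the plate's mean compound inhibition plus 3 SD, computed per plate, cut at about 22% in these data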;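 further: 0% = EC80 ATP with DMSO and 100% = DMSO wells without ATP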
* marks the source's active call; other numbers are inactive results.

How did Cn1cnc2c1c(=O)n(Cc1ccc(Cl)cc1Cl)c(=O)n2C do in these assays?
TAAR1 ag: 2; OX1R antag-1: -20; CHO parental Ca: -7; OX1R antag-2: 10; TAAR1 antagonist: -5; GPR7 antag: -2

What do the screens show for `CN(Cc1ccccc1)C(=O)c1cccc(NC(=O)Cc2ccc(NC(=O)C3CCCN(S(=O)(=O)c4cccc([N+](=O)[O-])c4)C3)cc2)c1` (stereo not drawn)?
TAAR1 ag: 0; TAAR1 antagonist: -11

What do the screens show for `CC(=O)c1cccc(OCC(O)CNCCc2ccc(Cl)cc2)c1` (stereo not drawn)?
OX1R antag-1: -6; CHO parental Ca: -17; OX1R antag-2: -1; GPR7 antag: 14; Ga16 ag counter: 6; Ga16 antag count: -1

Results for COc1ccc(CCNC(=O)/C=C/C(=O)O)cc1 ?
TAAR1 ag: 62*; OX1R antag-1: -12; CHO parental Ca: 3; OX1R antag-2: 3; TAAR1 antagonist: 30; GPR7 antag: -7; TAAR1 ag confirm: 81*; Ga16 ag counter: 2; TAAR1 desens: 50*; Ga16 antag count: 5

Results for C[C@H](O)[C@@H]1C(=O)N2CCc3ccc(-c4ccccc4)cc3[C@@H]2C[C@@H]1N(C)C(=S)Nc1ccc(F)cc1 ?
TAAR1 ag: 66*; TAAR1 antagonist: -3; TAAR1 ag confirm: 70*; Ga16 ag counter: 34*; TAAR1 desens: 49*; Ga16 antag count: 46*

What do the screens show for `O=C(CSc1n[nH]c(-c2ccncc2)n1)Nc1ccc(Cl)c(Cl)c1`?
TAAR1 ag: 102*; OX1R antag-1: -20; CHO parental Ca: 2; OX1R antag-2: 18; TAAR1 antagonist: 39; GPR7 antag: -11; TAAR1 ag confirm: 66*; Ga16 ag counter: 60*; TAAR1 desens: 40; Ga16 antag count: 22*

Results for O=C(Cn1nnc2ccccc21)N/N=C\c1cccs1 ?
TAAR1 ag: 45*; OX1R antag-1: -3; CHO parental Ca: -1; OX1R antag-2: 4; TAAR1 antagonist: 20; GPR7 antag: 2; TAAR1 ag confirm: 82*; Ga16 ag counter: 4; TAAR1 desens: 43; Ga16 antag count: 3

How did COc1ccc(NC(=O)CN(c2ccccc2F)S(=O)(=O)c2ccc(C)cc2)c(OC)c1 do in these assays?
TAAR1 ag: -1; OX1R antag-1: -17; CHO parental Ca: -31; OX1R antag-2: 26; TAAR1 antagonist: -11; GPR7 antag: -5

What do the screens show for `Oc1cc2c(cc1CN1CCc3ccccc3C1)OCO2`?
TAAR1 ag: 69*; OX1R antag-1: -2; CHO parental Ca: -9; OX1R antag-2: 25; TAAR1 antagonist: -7; GPR7 antag: -2; TAAR1 ag confirm: 22; Ga16 ag counter: 2; TAAR1 desens: 0; Ga16 antag count: 0

Results for O=C(Nc1c(F)cc(F)cc1Br)c1cc(-c2ccco2)on1 ?
TAAR1 ag: 55*; OX1R antag-1: -17; CHO parental Ca: 11; OX1R antag-2: 2; TAAR1 antagonist: 10; GPR7 antag: -9; TAAR1 ag confirm: 56*; Ga16 ag counter: 8; TAAR1 desens: 35; Ga16 antag count: 8

What do the screens show for `O=c1cc(C=NNc2ccccc2)[nH]c(=O)[nH]1`?
Ga16 ag counter: 3; Ga16 antag count: 11
